The source made the active and inactive calls. The rule behind the calls is not given here.
Tests used:
A549 = assay: Resistance ratio of IC50 for human taxol-resistant A549-T12 cells expressing tubulin mutant gene to IC50 for human A549 cells; type: functional
CCRF-CEM [1] = assay: Resistance ratio of IC50 for human vinblastine-resistant CEM/VBL100 cells overexpressing P-glycoprotein to IC50 for human CEM cells; type: functional
LoVo [2] = assay: Resistance ratio of IC50 for human doxorubicin-resistant LoVo/DX cells overexpressing P-glycoprotein to IC50 for human LoVo cells; type: functional
HeLa [3] = assay: Downregulation of Xiap expression in human HeLa cells at 250 to 500 nM after 24 hrs by Western blot analysis; type: functional, cell-based
Procedure, shortened: (§1)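 HeLa cells treated for 24 or 48 h, washed twice with ice-cold PBS and lysed on ice 30 min; lysates spun at 15000 ×g, 4 °C. Protein (20 μg) resolved by SDS–PAGE on 7.5–15% gels and blotted to PVDF. Specific primary antibodies for 2 h at room temperature, then peroxidase secondary for 60 min, ECL detection. Membranes stripped and reprobed for β-actin as loading control.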

HeLa [4] = assay: Downregulation of Mcl-1 expression in human HeLa cells at 250 to 500 nM after 24 hrs by Western blot analysis; type: functional, cell-based; procedure, shortened: as §1
HeLa [5] = assay: Effect on Bax expression in human HeLa cells at 250 to 500 nM after 24 to 48 hrs by Western blot analysis; type: functional, cell-based; procedure, shortened: as §1
HeLa [6] = assay: Downregulation of Bcl-2 expression in human HeLa cells at 250 to 500 nM after 24 to 48 hrs by Western blot analysis; type: functional, cell-based; procedure, shortened: as §1
HeLa [7] = assay: Induction of apoptosis in human HeLa cells assessed as appearance of cleaved caspase-8 protein at 250 to 500 nM after 24 to 48 hrs by Western blot analysis; type: functional, cell-based; procedure, shortened: as §1
HeLa [8] = assay: Induction of apoptosis in human HeLa cells assessed as disappearance of uncleaved caspase-2 protein at 250 to 500 nM after 24 to 48 hrs by Western blot analysis; type: functional, cell-based; procedure, shortened: as §1
HeLa [9] = assay: Induction of apoptosis in human HeLa cells assessed as ROS production; type: functional, cell-based
HeLa [10] = assay: Induction of apoptosis in human HeLa cells assessed as mitochondrial polarization; type: functional, cell-based
HeLa [11] = assay: Induction of apoptosis in human HeLa cells assessed as effect on caspase-9 activation at 250 to 500 nM after 24 to 48 hrs by Western blot analysis; type: functional, cell-based; procedure, shortened: as §1
HeLa [12] = assay: Induction of apoptosis in human HeLa cells assessed as increase in caspase-3-mediated PARP cleavage at 250 to 500 nM after 24 to 48 hrs by Western blot analysis; type: functional, cell-based; procedure, shortened: as §1
HeLa [13] = assay: Induction of apoptosis in human HeLa cells assessed as caspase-3 activation at 250 to 500 nM after 24 to 48 hrs by Western blot analysis; type: functional, cell-based; procedure, shortened: as §1
HeLa [14] = assay: Induction of apoptosis in human HeLa cells at 500 nM after 24 to 48 hrs by Annexin V-FITC/propidium iodide staining based biparametric cytofluorimetric analysis; type: functional, cell-based
Procedure, shortened: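 HeLa cells treated at 250 or 500 nM for 24 or 48 h, then labelled with annexin-V-FITC (phosphatidylserine) plus propidium iodide. Red and green fluorescence measured by biparametric flow cytometry. Mean ± SEM of three independent experiments.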

HeLa [15] = assay: Effect on cyclin B expression in human HeLa cells at 250 to 500 nM after 24 hrs by Western blot analysis; type: functional, cell-based; procedure, shortened: as §1
[16] = molecular target: T1, M-phase inducer phosphatase 3 (Homo sapiens) (UniProt P30307); assay: Induction of cdc25C phosphorylation in human HeLa cells assessed as cdc2 kinase dephosphorylation at Tyr15 in human HeLa cells at 250 to 500 nM after 24 to 48 hrs by Western blot analysis; type: cell-based; procedure, shortened: as §1
T1 sequence (whole entry): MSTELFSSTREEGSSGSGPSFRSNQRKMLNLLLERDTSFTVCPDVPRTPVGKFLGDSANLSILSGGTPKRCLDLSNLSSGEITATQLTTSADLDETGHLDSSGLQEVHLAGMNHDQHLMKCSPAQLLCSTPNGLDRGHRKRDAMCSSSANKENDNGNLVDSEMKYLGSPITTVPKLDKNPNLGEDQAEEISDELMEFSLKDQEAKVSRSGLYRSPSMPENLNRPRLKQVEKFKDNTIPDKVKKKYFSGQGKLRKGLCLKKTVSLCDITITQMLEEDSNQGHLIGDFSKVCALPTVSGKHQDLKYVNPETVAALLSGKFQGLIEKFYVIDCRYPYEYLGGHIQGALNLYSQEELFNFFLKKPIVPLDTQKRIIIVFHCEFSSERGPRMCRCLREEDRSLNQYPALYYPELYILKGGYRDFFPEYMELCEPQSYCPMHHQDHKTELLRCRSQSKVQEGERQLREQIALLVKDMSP

[17] = molecular target: T1, M-phase inducer phosphatase 3 (Homo sapiens); assay: Induction of cdc25C phosphorylation in human HeLa cells at 250 to 500 nM after 24 to 48 hrs by Western blot analysis; type: cell-based; procedure, shortened: as §1
Jurkat [18] = assay: Cell cycle arrest in human Jurkat cells assessed as accumulation of cells at G2/M phase at 125 nM after 24 hrs by propidium iodide staining based flow cytometric analysis; type: functional
Procedure, shortened: (§2)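 HeLa or Jurkat cells (5 × 10⁵, exponential growth) treated 24 h with 31–500 nM compound. Cells fixed in ice-cold 70% ethanol, treated with lysis buffer containing RNase A and 0.1% Triton X-100, then stained with propidium iodide. DNA content measured by flow cytometry to give phase distribution. Mean ± SEM of three independent experiments.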

HeLa [19] = assay: Cell cycle arrest in human HeLa cells assessed as accumulation of cells at G2/M phase at 125 nM after 24 hrs by propidium iodide staining based flow cytometric analysis; type: functional; procedure, shortened: as §2
Bos taurus = organism: Bos taurus; assay: Displacement of [3H]colchicine from tubulin in bovine brain at 5 uM DEAE-cellulose filter method
[20] = Inhibition of bovine brain tubulin polymerization preincubated for 15 mins by turbidimetric analysis; parameters: species or system Bos taurus
Procedure, shortened: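 Bovine brain tubulin (10 μM) in glutamate buffer preincubated with varying compound concentrations for 15 min at 30 °C, then chilled to 0 °C. GTP 0.4 mM added and mixtures warmed to 30 °C in a spectrophotometer; assembly followed by turbidity at 350 nm.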

[21] = Antiproliferative activity against human taxol-resistant A549-T12 cells expressing tubulin mutant gene after 72 hrs by MTT assay; type: functional, cell-based; settings: A549, 72 h
Procedure, shortened: (§3)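 Resistant sublines cultured under selection: LoVo^Doxo (doxorubicin-resistant LoVo subclone) in complete Ham's F12 with doxorubicin 0.1 μg/mL; A549-T12 in complete DMEM with taxol 12 nM. Seeded at 8 × 10³ per well, 18 h preincubation, then 72 h compound exposure at 37 °C. MTT read-out.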

[22] = Antiproliferative activity against human vinblastine-resistant CEM/VBL100 cells overexpressing P-glycoprotein after 72 hrs by MTT assay; type: functional, cell-based; settings: CEM/VBL100, 72 h
CCRF-CEM [23] = assay: Antiproliferative activity against human CEM cells after 72 hrs by MTT assay; type: functional, cell-based
[24] = Antiproliferative activity against human doxorubicin-resistant LoVo/DX cells overexpressing P-glycoprotein after 72 hrs by MTT assay; type: functional, cell-based; procedure, shortened: as §3
LoVo [25] = assay: Antiproliferative activity against human LoVo cells after 72 hrs by MTT assay; type: functional, cell-based
Procedure, shortened: (§4)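 Cells seeded at 8 × 10³ per well and incubated 18 h at 37 °C, 5% CO₂, then exposed to a range of compound concentrations for 72 h at 37 °C. Jurkat and HL-60 were grown in RPMI-1640, the others in DMEM, with penicillin, streptomycin and 10% FBS. DMSO stocks (10 mM); DMSO ≤0.25% final. Viability by MTT. […] Mean ± SE of ≥3 independent experiments.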

[26] = Growth inhibition of human resting PBL after 72 hrs by MTT assay; type: cell-based; settings: resting peripheral blood lymphocytes (PBL)
PBL = assay: Growth inhibition of PHA-stimulated human PBL after 72 hrs by MTT assay; type: functional
HT-29 = assay: Antiproliferative activity against human HT-29 cells after 72 hrs by MTT assay; type: functional, cell-based; settings: HT-29, 72 h
Jurkat [27] = assay: Antiproliferative activity against human Jurkat cells after 72 hrs by MTT assay; type: functional, cell-based; procedure, shortened: as §4
MCF7 = assay: Antiproliferative activity against human MCF7 cells after 72 hrs by MTT assay; type: functional, cell-based; settings: MCF7, 72 h
HL-60 = assay: Antiproliferative activity against human HL60 cells after 72 hrs by MTT assay; type: functional, cell-based; settings: HL-60, 72 h
HeLa [28] = assay: Antiproliferative activity against human HeLa cells after 72 hrs by MTT assay; type: functional, cell-based
HeLa [29] = assay: Induction of survivin phosphorylation at Thr34 in human HeLa cells at 250 to 500 nM after 24 to 48 hrs by Western blot analysis

For `COc1cc(-c2nc(C)sc2-c2ccc3ccccc3c2)cc(OC)c1OC`, the “Ratio IC50” value (A549) was 1, the “Ratio IC50” value (CCRF-CEM [1]) was 1.4 and the “Ratio IC50” value (LoVo [2]) was 2.1. The Activity (HeLa [3]) was “Active”, the Activity (HeLa [4]) was “Active” and the Activity (HeLa [5]) was “inactive”. The Activity (HeLa [6]) was “Active”, the Activity (HeLa [7]) was “Active” and the Activity (HeLa [8]) was “Active”. The Activity (HeLa [9]) was “Active”, the Activity (HeLa [10]) was “Active” and the Activity (HeLa [11]) was “inactive”. The Activity (HeLa [12]) was “Active”, the Activity (HeLa [13]) was “Active” and the Activity (HeLa [14]) was “Active”. The Activity (HeLa [15]) was “inactive”, the Activity [16] was “Active” and the Activity [17] was “Active”. The Activity (Jurkat [18]) was “Active”, the Activity (HeLa [19]) was “Active” and the inhibition (Bos taurus) was 66%. It also gave an IC50 [20] of 1.1 µM, an IC50 [21] of 0.121 µM and an IC50 [22] of 0.088 µM. For the same compound, the IC50 (CCRF-CEM [23]) was 0.061 µM, the IC50 [24] was 0.15 µM and the IC50 (LoVo [25]) was 0.072 µM. For the same compound, the GI50 at 72 h [26] was 1.27 µM, the GI50 (PBL) was 0.285 µM and the IC50 (HT-29) was 0.702 µM. The IC50 (Jurkat [27]) was 0.0486 µM, the IC50 (MCF7) was 0.0334 µM and the IC50 (HL-60) was 0.205 µM. The IC50 (HeLa [28]) was 0.0821 µM and the Activity (HeLa [29]) was “Active”.

From ChEMBL document CHEMBL2202972, “Synthesis and biological evaluation of 2-substituted-4-(3',4',5'-trimethoxyphenyl)-5-aryl thiazoles as anticancer agents” (Bioorg Med Chem, 2012)
